A short description of assay [1]: Displacement of [3H]flumazenil form benzodiazepine-binding site of GABA(A) receptor in rat cortical membrane after 30 mins by glass fiber filtration assay. The format is cell membranes. The note with it: in the assay text read “after 40 mins” for “after 30 mins”. In a few lines:
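Rat cortex homogenized in 30 mM Tris–HCl pH 7.4, washed by 27,000g spins, held at 37 °C for 30 min, stored at −20 °C. Membranes (1 mg original tissue/0.55 mL) in 50 mM Tris–citrate pH 7.1 with 1 nM final [3H]flumazenil, 40 min at 0–4 °C. GF/C filtration. Nonspecific binding with 1 µM clonazepam. IC50 from 4–6 concentrations; Ki = IC50/(1+L/KD).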

In assay [2] the target is T1, GABA-A receptor; alpha-3/beta-3/gamma-2 (Homo sapiens, UniProt P18507+P28472+P34903).
T1 sequence (P18507 whole entry): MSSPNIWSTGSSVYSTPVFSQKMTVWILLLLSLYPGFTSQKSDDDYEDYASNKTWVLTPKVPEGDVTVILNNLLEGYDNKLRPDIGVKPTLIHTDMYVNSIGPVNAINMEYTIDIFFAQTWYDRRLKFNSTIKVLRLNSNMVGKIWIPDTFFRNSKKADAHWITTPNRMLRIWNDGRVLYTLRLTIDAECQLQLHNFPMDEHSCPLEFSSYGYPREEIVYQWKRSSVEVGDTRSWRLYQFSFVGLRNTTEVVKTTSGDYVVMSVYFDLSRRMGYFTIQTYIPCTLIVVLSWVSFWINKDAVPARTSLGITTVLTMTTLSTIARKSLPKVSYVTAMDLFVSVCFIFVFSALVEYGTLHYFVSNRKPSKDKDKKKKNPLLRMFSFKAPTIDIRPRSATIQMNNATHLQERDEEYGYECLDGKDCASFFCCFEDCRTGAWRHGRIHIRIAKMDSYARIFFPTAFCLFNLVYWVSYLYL
T1 sequence (P28472 whole entry): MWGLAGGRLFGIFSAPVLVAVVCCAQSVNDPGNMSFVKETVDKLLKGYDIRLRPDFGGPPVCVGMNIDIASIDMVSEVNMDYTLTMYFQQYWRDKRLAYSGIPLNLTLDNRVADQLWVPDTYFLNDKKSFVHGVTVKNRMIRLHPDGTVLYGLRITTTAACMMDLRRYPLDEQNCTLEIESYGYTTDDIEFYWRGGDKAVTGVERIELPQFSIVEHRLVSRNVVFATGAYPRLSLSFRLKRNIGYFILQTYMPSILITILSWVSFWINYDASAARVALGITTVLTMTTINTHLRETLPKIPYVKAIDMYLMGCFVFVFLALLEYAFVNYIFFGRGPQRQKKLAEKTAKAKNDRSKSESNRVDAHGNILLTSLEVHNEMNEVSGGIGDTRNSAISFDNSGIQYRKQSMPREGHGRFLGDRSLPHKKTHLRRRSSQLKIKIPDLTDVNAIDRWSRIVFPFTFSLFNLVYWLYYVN
T1 sequence (P34903 whole entry): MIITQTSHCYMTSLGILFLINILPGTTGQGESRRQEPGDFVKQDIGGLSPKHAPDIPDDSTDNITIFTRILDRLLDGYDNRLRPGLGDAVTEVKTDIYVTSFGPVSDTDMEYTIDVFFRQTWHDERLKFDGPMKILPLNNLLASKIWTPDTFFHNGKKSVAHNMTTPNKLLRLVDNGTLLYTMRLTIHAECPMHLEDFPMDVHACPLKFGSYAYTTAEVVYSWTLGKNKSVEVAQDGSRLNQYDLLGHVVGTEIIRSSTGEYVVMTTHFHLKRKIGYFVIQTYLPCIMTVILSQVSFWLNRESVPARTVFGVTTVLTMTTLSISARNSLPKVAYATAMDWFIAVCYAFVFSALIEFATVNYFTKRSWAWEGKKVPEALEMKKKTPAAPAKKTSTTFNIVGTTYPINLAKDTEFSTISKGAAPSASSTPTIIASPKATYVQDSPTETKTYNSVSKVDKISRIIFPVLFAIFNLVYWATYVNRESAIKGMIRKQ
Description: Displacement of [3H]flumazenil human recombinant alpha3beta3gamma2 GABA(A) receptor expressed in HEK293 cells after 30 mins by glass fiber filtration assay. The format is cell-based. The following applies: in the assay text read “after 40 mins” for “after 30 mins”. In a few lines:
(§1)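 HEK cell membranes carrying human receptors in 50 mM Tris–citrate pH 7.1 with 1 nM final [3H]flumazenil, incubated 40 min on ice (0–4 °C). Filtered on GF/C and washed with ice-cold buffer. Clonazepam 1 µM final defined nonspecific binding. IC50 from 4–6 test concentrations, converted by Ki = IC50/(1+L/KD). Mean ± SD of three determinations.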
For orientation: Displacement assays read how much labelled ligand stays bound in the presence of the test substance.

The species entered for assay [3] is Homo sapiens. Kind of assay: Selectivity ratio of Ki for human recombinant alpha3beta3gamma2 GABA(A) receptor to Ki for human recombinant alpha1beta3gamma2 GABA(A) receptor. In a few lines: (§2)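 Ratio of the Ki at the named subtype to the Ki at α1β3γ2. Both Ki values come from [3H]flumazenil (1 nM) displacement on membranes of HEK cells with human receptors, run 40 min at 0–4 °C with GF/C filtration. Ki = IC50/(1+L/KD).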

The target in assay [4] is T2, GABA-A receptor; alpha-1/beta-3/gamma-2 (Homo sapiens, UniProt P14867+P18507+P28472).
T2 sequence (P14867 whole entry): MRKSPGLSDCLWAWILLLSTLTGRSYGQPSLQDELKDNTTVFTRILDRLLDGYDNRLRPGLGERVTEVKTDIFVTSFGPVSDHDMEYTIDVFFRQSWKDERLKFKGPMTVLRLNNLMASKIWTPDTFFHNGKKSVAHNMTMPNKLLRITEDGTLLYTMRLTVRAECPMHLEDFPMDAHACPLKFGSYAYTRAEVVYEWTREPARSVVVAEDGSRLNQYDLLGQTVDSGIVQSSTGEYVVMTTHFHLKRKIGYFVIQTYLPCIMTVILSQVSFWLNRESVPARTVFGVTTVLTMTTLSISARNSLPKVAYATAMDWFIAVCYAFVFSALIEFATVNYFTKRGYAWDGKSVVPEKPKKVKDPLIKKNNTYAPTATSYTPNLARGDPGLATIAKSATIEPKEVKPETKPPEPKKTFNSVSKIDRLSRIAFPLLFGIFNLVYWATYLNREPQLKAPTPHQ
T2 sequence (P18507 whole entry): T1 sequence (P18507 whole entry)
T2 sequence (P28472 whole entry): T1 sequence (P28472 whole entry)
Description: Displacement of [3H]flumazenil human recombinant alpha1beta3gamma2 GABA(A) receptor expressed in HEK293 cells after 30 mins by glass fiber filtration assay. The format is cell-based. The following applies: in the assay text read “after 40 mins” for “after 30 mins”. In a few lines:
as §1

Assay [5] is filed under the species Homo sapiens. Description: Selectivity ratio of Ki for human recombinant alpha5beta3gamma2 GABA(A) receptor to Ki for human recombinant alpha1beta3gamma2 GABA(A) receptor. The method in brief: as §2
Assay [6] concerns the target T3, GABA-A receptor; alpha-2/beta-3/gamma-2 (Homo sapiens, UniProt P18507+P28472+P47869).
T3 sequence (P18507 whole entry): T1 sequence (P18507 whole entry)
T3 sequence (P28472 whole entry): T1 sequence (P28472 whole entry)
T3 sequence (P47869 whole entry): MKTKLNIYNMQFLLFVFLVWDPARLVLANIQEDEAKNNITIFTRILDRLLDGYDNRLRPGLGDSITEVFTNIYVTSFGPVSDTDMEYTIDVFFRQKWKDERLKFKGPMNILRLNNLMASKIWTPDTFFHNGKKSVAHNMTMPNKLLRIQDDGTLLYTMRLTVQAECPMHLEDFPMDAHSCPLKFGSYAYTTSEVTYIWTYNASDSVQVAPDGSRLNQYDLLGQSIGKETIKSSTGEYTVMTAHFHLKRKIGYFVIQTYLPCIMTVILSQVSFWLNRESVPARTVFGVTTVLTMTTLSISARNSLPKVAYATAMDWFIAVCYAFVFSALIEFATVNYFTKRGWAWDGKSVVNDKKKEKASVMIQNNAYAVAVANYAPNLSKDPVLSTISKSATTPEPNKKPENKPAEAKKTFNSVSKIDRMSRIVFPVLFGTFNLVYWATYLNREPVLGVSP
Description: Displacement of [3H]flumazenil human recombinant alpha2beta3gamma2 GABA(A) receptor expressed in HEK293 cells after 30 mins by glass fiber filtration assay. The format is cell-based. The note with it: in the assay text read “after 40 mins” for “after 30 mins”. The method in brief:
as §1

Assay [7] has as its target T4, GABA-A receptor; alpha-5/beta-3/gamma-2 (Homo sapiens, UniProt P18507+P28472+P31644).
T4 sequence (P18507 whole entry): T1 sequence (P18507 whole entry)
T4 sequence (P28472 whole entry): T1 sequence (P28472 whole entry)
T4 sequence (P31644 whole entry): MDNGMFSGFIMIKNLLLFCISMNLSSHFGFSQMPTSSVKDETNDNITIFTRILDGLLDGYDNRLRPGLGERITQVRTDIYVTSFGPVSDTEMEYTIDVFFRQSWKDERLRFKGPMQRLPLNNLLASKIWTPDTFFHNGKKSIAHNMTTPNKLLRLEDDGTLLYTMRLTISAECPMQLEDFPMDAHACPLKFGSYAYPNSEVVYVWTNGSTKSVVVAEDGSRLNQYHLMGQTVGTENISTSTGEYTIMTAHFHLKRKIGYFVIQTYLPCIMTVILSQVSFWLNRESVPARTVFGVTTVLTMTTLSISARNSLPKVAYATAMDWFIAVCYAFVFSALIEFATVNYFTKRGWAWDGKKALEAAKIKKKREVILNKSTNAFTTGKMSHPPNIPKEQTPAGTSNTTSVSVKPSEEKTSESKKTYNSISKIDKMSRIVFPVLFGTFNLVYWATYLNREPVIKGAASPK
Description: Displacement of [3H]flumazenil human recombinant alpha5beta3gamma2 GABA(A) receptor expressed in HEK293 cells after 30 mins by glass fiber filtration assay. The format is cell-based. The following applies: in the assay text read “after 40 mins” for “after 30 mins”. In a few lines:
as §1

Assay [8] is filed under the species Homo sapiens. Kind of assay: Selectivity ratio of Ki for human recombinant alpha2beta3gamma2 GABA(A) receptor to Ki for human recombinant alpha1beta3gamma2 GABA(A) receptor. The method in brief:
as §2

As usually defined, the Ki is a measure of affinity in units of concentration, obtained from inhibition or displacement.

As to `Cc1ccc(-n2nc3c4cc(Cc5ccccc5)ccc4[nH]c(=O)n3c2=O)cc1`, in assay [1], affinity was put at a Ki of 1 nM.
The same measure, in the same setting: the same measure for `Cc1ccc(-n2nc3c4cc(CCc5ccc(Oc6ccccc6)cc5)ccc4[nH]c(=O)n3c2=O)cc1`: 123 nM; for `Cc1ccc(-n2nc3c4cc(CCc5ccccn5)ccc4[nH]c(=O)n3c2=O)cc1`: 0.53 nM.
In turn, `Cc1ccc(-n2nc3c4cc(CCc5cccc(O)c5)ccc4[nH]c(=O)n3c2=O)cc1` registered a Ki in assay [1] of 12.4 nM.
Same read-out and setting: the same measure for `Cc1ccc(-n2nc3c4cc(Cc5cccc(F)c5)ccc4[nH]c(=O)n3c2=O)cc1`: 2.1 nM; for `O=c1[nH]c2ccc(Br)cc2c2nn(-c3ccccc3F)c(=O)n12`: 0.2 nM.
For the compound `Cc1ccc(-n2nc3c4cc(CCc5ccsc5)ccc4[nH]c(=O)n3c2=O)cc1`, the inhibition constant (Ki) was 0.71 nM in assay [2]; 0.14 nM in assay [4]; 0.94 nM in assay [1]; 1.7 nM in assay [6]; 3.6 nM in assay [7]. Also, the results for the Ratio Ki in assay [3] and in assay [5] were 5 and 26, respectively.
`Cc1ccc(-n2nc3c4cc(Cc5ccsc5)ccc4[nH]c(=O)n3c2=O)cc1` came in with a Ki in assay [1] of 0.23 nM.
Still for that read-out and setting: to `Cc1ccc(-n2nc3c4cc(C#Cc5ccccc5)ccc4[nH]c(=O)n3c2=O)cc1` belongs 40 nM.
`Cc1ccc(-n2nc3c4cc(CCc5ccccc5)ccc4[nH]c(=O)n3c2=O)cc1`: the Ki is 9.7 nM in assay [2]; 3.6 nM in assay [4]; 4 nM in assay [1]; 65 nM in assay [6]; 66 nM in assay [7]. For the same compound, the Ratio Ki in assay [8] amounted to 18.
In assay [1], `Cc1ccc(-n2nc3c4cc(CCC(=O)O)ccc4[nH]c(=O)n3c2=O)cc1` showed a Ki of 1.4 nM.
On the same count and under the same terms, the same measure for `Cc1ccc(-n2nc3c4cc(CCc5ccncc5)ccc4[nH]c(=O)n3c2=O)cc1`: 0.17 nM; for `Cc1ccc(-n2nc3c4cc(CCc5ccc(-c6ccccc6)cc5)ccc4[nH]c(=O)n3c2=O)cc1`: 1570 nM.
Take `Cc1ccc2[nH]c(=O)n3c(=O)n(-c4ccccc4)nc3c2c1`: the Ki turned out to be 1.3 nM in assay [2], 0.43 nM in assay [4], 0.62 nM in assay [1] and 1 nM in assay [6]. For the same compound, the Ratio Ki in assay [8] is 2.
Compound `O=c1[nH]c2ccc(Br)cc2c2nn(-c3ccc(Cl)cc3)c(=O)n12` gave a Ki in assay [1] of 0.6 nM.
Still for that read-out and setting: the same measure for `Cc1ccc(-n2nc3c4cc(Br)ccc4[nH]c(=O)n3c2=O)cc1`: 0.47 nM.
Turning to `O=c1[nH]c2ccc(Br)cc2c2nn(-c3ccccc3)c(=O)n12`, the Ki in assay [1] was 0.24 nM.
`Cc1ccc(-n2nc3c4cc(CCc5cccnc5)ccc4[nH]c(=O)n3c2=O)cc1`: the Ki in assay [2] was determined as 2.3 nM; in assay [4], 0.68 nM; in assay [1], 0.2 nM; in assay [6], 4.4 nM; in assay [7], 9.1 nM. The values for the Ratio Ki in assay [3] and in assay [5] were 3 and 13, respectively.

The values are drawn from ChEMBL document CHEMBL1641431, “Triazoloquinazolinediones as novel high affinity ligands for the benzodiazepine site of GABA(A) receptors” (Bioorg Med Chem, 2011).
